# Many of the other results were omitted from the sample, so hits are more common in it than they were.
# L major viab = reduces viability of Leishmania major promastigotes | resazurin fluorescence viability | inhibition, % at 10 µM | actives 9% (n = 200,000) | AID 1063; in the data active = inhibition above about 50%;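 also: promastigotes grown with compound for 44 hours at 28 °C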
# Lipid droplet = hepatic lipid droplet formation modulation; actives 0.4% (n = 240,000); AML12 mouse hepatocytes, oleate lipid droplets, BODIPY imaging; inhibition, % at 6.5 µM; AID 1656;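 active = lipid droplet intensity inhibited by at least 50%, with more than 500 cells counted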
#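 Technique: fluorescence imaging, 20x objective, two fields per well / Assay system: AML12 hepatocytes (mouse) / Measure: % inhibition of lipid droplet signal / Doses: 6.5 µM single-point dosing / Incubation: overnight exposure / Reagent: 100 µM oleic acid challenge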
# Redox H2O2 prof = compounds producing H2O2 with reducing agent – biochemical, NIH compound library profiling, artefact control for MLSCN library redox annotation, primary screen | DTT-dependent redox cycling H2O2, phenol red/HRP absorbance; 100% = 100 µM peroxide control, 0% = buffer | activation, % at 10 µM | actives 0.03% (n = 200,000);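 active = activation of at least 50% relative to the plate's high and low controls in the primary single-dose screen; inactive = activation below 50%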;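 also: compound incubated with DTT at 0.8 mM final as the reducing agent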
# T cruzi repl = T. cruzi replication inhibition | T. cruzi beta-gal in NIH3T3, luminescence, 90 h | inhibition, % (no concentration beside the values) | actives 1.4% (n = 300,000);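 active = mean inhibition across valid replicates above about 55%, limit read from the data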;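 also: signal also drops with host cell toxicity which is not excluded here; higher percent means less beta-gal luminescence so fewer parasites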
#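 Incubation – ≥90 h infection period, 3 h prior cell attachment · System – NIH/3T3 fibroblasts plus reporter T. cruzi · Doses – compound pinned at 50 nL/well, DMSO · Read-out basis – percent inhibition of parasite-derived β-gal signal · Signal – luminescent β-galactosidase signal after 60 min lysis · Also added – 5000 T. cruzi trypomastigotes/well · Medium – Low-serum DMEM with 2% FBS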
# MPTP inh = inhibitors of mitochondrial permeability transition pore. isolated mouse mitochondria, Ca2+ swelling absorbance, 30 min. inhibition, % at 10 µM. actives 1.4% (n = 360,000);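 active = inhibition of 50% or more, scaled per plate between neutral and stimulator controls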
# MPTP counter = membrane potential counter-screen of mitochondrial pore inhibitors | shares compounds with MPTP inh | isolated mitochondria, Rhodamine 123 fluorescence | inhibition, % at 10 µM | actives 78% (n = 5,000) | AID 624504; in the data active = inhibition above about 22%
# Hits are given with their value; 0 = inactive; - = no result shown.
SMILES,L major viab,Lipid droplet,Redox H2O2 prof,T cruzi repl,MPTP inh,MPTP counter
O=C(/C=C/c1ccccc1Cl)Nc1cccnc1,-,0,-,0,0,-
COc1ccc(NS(=O)(=O)c2c(C)cc(C)cc2C)cn1,-,0,-,0,0,-
COc1ccc(CNC(=O)Cc2nn(C)c(=O)c3ccccc23)cc1,0,-,0,-,61,51
O=C(NCCCCCCOC1=NS(=O)(=O)c2ccccc21)C(=O)Nc1ccccc1,0,0,0,0,73.0,67.8
Cc1cc2ccccc2n2c(SCC(=O)Nc3ccc(S(=O)(=O)N4CCC(C)CC4)cc3)nnc12,0,0,0,0,0,-
CC(C)(C)N/N=C/c1cc(Cl)cc([N+](=O)[O-])c1O,0,0,0,0,92.6,53.9
O=C(Nc1cnn(Cc2ccc(Cl)cc2Cl)c1)c1cc(-c2cccs2)on1,0,-,0,0,0,-
O=[N+]([O-])/C(C=Nc1ccccc1O)=C\Nc1ccccc1O,-,0,-,0,83.1,0
Cc1c(N)cc(S(=O)(=O)O)cc1NC(=O)c1cccc([N+](=O)[O-])c1,-,-,-,-,0,-
CCCCCOc1ccc(Br)cc1CSC(=N)N,100.1,0,0,0,68.2,105.3
O=C(Nc1cccc(Cl)c1)N(CCN1CCOCC1)Cc1ccccc1F,0,0,0,0,79.2,77.3
O=C1/C(=C\c2cc([N+](=O)[O-])ccc2O)SC(=S)N1Cc1ccc(Cl)cc1,-,-,-,0,52,0
O=C1CCc2ccc(OCCCCN3CCN(c4cccc(Cl)c4Cl)CC3)cc2N1,-,0,-,0,80,20
O=C(CCCCO)CCCCCCCC[C@H]1N[C@H](CO)[C@H](O)[C@@H]1O[C@@H]1O[C@H](CO)[C@@H](O)[C@H](O)[C@H]1O,0,0,0,0,0,-
Cn1nc(-c2ccccc2)cc1NC(=O)Nc1ccc(C(C)(C)C)cc1,-,0,-,0,69.7,74.4
O=C1c2cccc(OCC(=O)N3CCCc4ccccc43)c2CCN1Cc1cccnc1,0,0,0,0,81.7,33.8
CNC(=O)Nc1ccc(Cl)cc1,0,0,0,0,96,91
CCCCN1C(=O)C(CC(=O)NCCCCc2ccccc2)CC(C(=O)N(C)C)=C1C (stereo not drawn),-,-,-,-,0,-
O=[N+]([O-])c1ccc(NCCNS(=O)(=O)c2ccccc2)cc1,0,0,0,0,0,-
Cc1nn(-c2ccccc2)c(Cl)c1/C=C1\SC(=S)NC1=O,0,0,0,0,54,66
FC(F)(F)c1ccc(NC(=S)NCc2ccccc2)cc1,0,0,0,0,97,95
O=C(CN1CCOCC1)N1CCN(c2nnc(-c3ccccc3)c3ccccc23)CC1,0,0,0,0,0,-
COc1cc(C(=S)N2CCCC2)ccc1OCc1ccccc1,-,0,-,0,0,-
Cc1sc2ncnc(NCC(C)(C)N3CCOCC3)c2c1C,0,0,0,-,80,84
CC(NC(=O)c1cc(-c2ccncc2)nc2ccc(Br)cc12)C1CCCO1 (stereo not drawn),-,0,-,0,0,-
SMILES,L major viab,Lipid droplet,Redox H2O2 prof,T cruzi repl,MPTP inh,MPTP counter
O=C(COc1ccc(C(=O)c2ccccc2)cc1)Nc1cccnc1,-,0,-,0,81,82
Cc1ccc(NC(=O)CCNC(=O)c2ccc(Cl)cc2)nc1,-,0,-,0,0,-
O=C(Nc1ccc(Cl)cc1)N1N=CCC1c1ccccc1 (stereo not drawn),-,0,-,0,0,-
CCOC(=O)c1c(NC(=O)CSc2nc3ccccc3o2)sc(C(C)=O)c1C,0,0,0,0,101.3,74.7
O=C(CSc1nc2ccccc2o1)Nc1nc2c(s1)CCCC2,-,-,-,-,83.6,64.3
CN1\C(=C/C=C/C=C/C=[N+](C)C)C(C)(C)c2ccccc21,98,0,0,0,112,59
Cc1ccc(NC(=O)Cc2ccc(Cl)c(Cl)c2)cc1S(=O)(=O)N(C)C,0,0,0,0,88,88
CCOC(=S)SCC(=O)Nc1nc(-c2ccc(Br)cc2)cs1,0,0,0,0,80.0,75.1
CCN(CC)C(=O)CC(c1ccc(F)cc1)c1ccc(OC(C)C)cc1 (stereo not drawn),0,0,0,-,-,-
Cc1csc2ncnc(N3CCN(C(=S)Nc4ccc(F)cc4F)CC3)c12,-,0,-,0,82.5,74.6
CCN1CCN(c2ccc(S(=O)(=O)N3CCCCC3)cc2NC(=O)/C=C/c2ccc([N+](=O)[O-])cc2)CC1,-,-,-,0,0,-
COC(=O)[C@@]12CCCN1[C@H](c1ccc(-c3ccc(Cl)c(Cl)c3)cc1)[C@H]1C(=O)N(C)C(=O)[C@H]12,-,-,-,0,0,-

# From PubChem BioAssay
